The structures appear in SMILES notation. Activity calls are given as the source filed them.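 Rule for the calls: active = IC50 of 10 µM or lower; inactive = IC50 above 10 µM.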

ADP-ribosylation factor GTPase-activating protein 1 (Rattus norvegicus), sequence (Q62848 1-136 limits assumed): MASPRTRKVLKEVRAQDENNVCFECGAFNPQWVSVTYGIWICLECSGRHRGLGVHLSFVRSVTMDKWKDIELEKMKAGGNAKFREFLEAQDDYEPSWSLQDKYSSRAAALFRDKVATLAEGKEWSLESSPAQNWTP

This test has as its target ADP-ribosylation factor GTPase-activating protein 1 (Rattus norvegicus) (UniProt Q62848). Briefly: rat ARFGAP1 inhibitor potency curves, late-stage follow-up, biochemical, fluorescence polarization, round 000 (AID 743243). Conditions: ARFGAP1-stimulated ARF1 GTP hydrolysis, GDP fluorescence polarization. The method, boiled down: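 Test system – purified His6-tagged rat Arfgap1 GAP domain (residues 1-136) · Doses – triplicate series, top 165 µM · Schedule – 20 min enzyme-compound preincubation, then 120 min GTPase reaction, 25 °C · Signal – FP GDP tracer-antibody displacement, 620/688 nm · Controls – wells without Arfgap1 as full-inhibition reference · Replicates – each compound dose series run in triplicate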
Background: Polarisation of emitted light reports the rotation of a fluorescent probe.
Usually IC50 stands for the concentration at which inhibition is half-maximal. Take `Fc1cccc(-c2nnn3c2nc(NCCc2ccccc2)c2ccccc23)c1`: the IC50 is > 165 µM (inactive).
To `COc1ccc(CNc2nc3c(-c4cccc(F)c4)nnn3c3ccccc23)cc1` belongs “inactive”; to `Fc1cccc(-c2nnn3c2nc(NCCc2ccc(Cl)cc2)c2ccccc23)c1`, > 165 µM (inactive).
The figure for `COc1ccccc1Oc1ccc2c(c1)C(=O)N(c1cccc3ncccc13)C2=O` is > 165 µM (inactive); for `NS(=O)(=O)c1ccc(CCNc2nc3c(-c4ccc(Cl)cc4)nnn3c3ccccc23)cc1` it is “inactive”; for `COc1cccc(C(=O)COC(=O)c2ccc3c(c2)C(=O)N(c2cccc(C(F)(F)F)c2)C3=O)c1` it is > 165 µM (inactive).
The figure for `Cc1ccc(N2C(=O)c3ccc(C(=O)OCC(=O)c4ccccc4)cc3C2=O)c(C)c1` is > 165 µM (inactive); for `O=C(NCc1ccco1)c1ccc2c(c1)C(=O)N(c1ccc(C(=O)c3ccccc3)cc1)C2=O` it is > 165 µM (inactive).
Turning to `O=C(NCCc1nc2ccccc2[nH]1)c1ccc2c(c1)C(=O)N(c1ccc(F)cc1)C2=O`, the IC50 is > 165 µM (inactive).
Take `O=C1c2cc(Cl)c(Cl)cc2C(=O)N1c1cccc2ncccc12`: the IC50 is > 165 µM (inactive).
To `Cc1cccc(-c2nnn3c2nc(NCCc2ccc(S(N)(=O)=O)cc2)c2ccccc23)c1` belongs “inactive”; to `CCCOC(=O)c1ccc2c(c1)C(=O)N(c1cccc3ccccc13)C2=O`, > 165 µM (inactive); to `O=C1c2ccccc2C(=O)N1c1cccc2ncccc12`, > 165 µM (inactive).
For `CC(C)(C)NC(=O)c1ccc2c(c1)C(=O)N(c1ccccc1-c1ccccc1)C2=O`, the IC50 is > 165 µM (inactive).
The figure for `Cc1ccc(C(=O)COC(=O)c2ccc3c(c2)C(=O)N(c2cccc4ccccc24)C3=O)cc1` is > 165 µM (inactive).
To `CC(CNc1nc2c(-c3cccc(F)c3)nnn2c2ccccc12)c1ccccc1` (stereo not drawn) belongs > 165 µM (inactive); to `O=C1c2ccc(Oc3ccc(Br)cc3)cc2C(=O)N1c1cccc2ncccc12`, “inactive”; to `O=C(COC(=O)c1ccc2c(c1)C(=O)N(c1ccccc1Cl)C2=O)c1ccc(Br)cc1`, > 165 µM (inactive).
The figure for `CC(C)CNC(=O)c1ccc2c(c1)C(=O)N(c1ccccc1-c1ccccc1)C2=O` is > 165 µM (inactive).
With `Cc1ccc(N2C(=O)c3ccc(C(=O)N4c5ccccc5CC4C)cc3C2=O)cc1` (stereo not drawn), the IC50 was > 165 µM (inactive).
Take `Cc1ccc(N2C(=O)c3ccc(C(=O)N4CCN(Cc5ccccc5)CC4)cc3C2=O)cc1`: the IC50 was > 165 µM (inactive).
Regarding `O=C(OCC(=O)c1cccs1)c1ccc2c(c1)C(=O)N(c1cccc3ccccc13)C2=O`, the IC50 was > 165 µM (inactive).
Consider `Fc1cccc(-c2nnn3c2nc(NCCc2ccccc2)c2ccc(Cl)cc23)c1`, for which the IC50 is > 165 µM (inactive).
The figure for `Cc1ccc(C(=O)COC(=O)c2ccc3c(c2)C(=O)N(c2cccc4ncccc24)C3=O)cc1` is > 165 µM (inactive).
The figure for `O=C(COC(=O)c1ccc2c(c1)C(=O)N(c1cccc3ncccc13)C2=O)c1ccc(Cl)cc1` is 2.13 µM.
To `O=C(COC(=O)c1ccc2c(c1)C(=O)N(c1cccc(Cl)c1Cl)C2=O)c1ccc(F)cc1` belongs > 165 µM (inactive); to `COc1ccc(CNc2nc3c(-c4cccc(F)c4)nnn3c3cc(Cl)ccc23)cc1`, > 165 µM (inactive).
With `Cc1ccc(N2C(=O)c3ccc(C(=O)OCC(=O)C(C)(C)C)cc3C2=O)cc1`, the IC50 was > 165 µM (inactive).
The figure for `O=C(NCC1CCCO1)c1ccc2c(c1)C(=O)N(c1cccc3ccccc13)C2=O` (stereo not drawn) is > 165 µM (inactive); for `Fc1cccc(-c2nnn3c2nc(NCc2ccc4c(c2)OCO4)c2ccccc23)c1` it is > 165 µM (inactive).
To `O=C(COC(=O)c1ccc2c(c1)C(=O)N(c1cccc(Cl)c1Cl)C2=O)c1ccccc1` belongs > 165 µM (inactive); to `O=C(COC(=O)c1ccc2c(c1)C(=O)N(c1cc(C(F)(F)F)ccc1Cl)C2=O)c1ccccc1`, > 165 µM (inactive).
To `O=C(NCC1CCCO1)c1ccc2c(c1)C(=O)N(c1ccccc1-c1ccccc1)C2=O` (stereo not drawn) belongs > 165 µM (inactive).
For `COc1ccccc1N1C(=O)c2ccc(C(=O)OCC(=O)c3ccc(Br)cc3)cc2C1=O`, the IC50 is > 165 µM (inactive).
The figure for `CCOCCCNC(=O)c1ccc2c(c1)C(=O)N(c1ccc(Cn3cncn3)cc1)C2=O` is > 165 µM (inactive); for `NS(=O)(=O)c1ccc(CCNc2nc3c(-c4cccc(F)c4)nnn3c3ccccc23)cc1` it is “inactive”.
To `O=C(COC(=O)c1ccc2c(c1)C(=O)N(c1cccc(C(F)(F)F)c1)C2=O)c1ccc(Cl)cc1` belongs > 165 µM (inactive); to `Cc1cccc(Oc2ccc(N3C(=O)c4ccc(C(=O)OCC(=O)Nc5cccc(C)c5C)cc4C3=O)cc2)c1`, > 165 µM (inactive); to `COc1ccc(CCNc2nc3c(-c4cccc(F)c4)nnn3c3cc(Cl)ccc23)cc1OC`, > 165 µM (inactive).
To `COc1cccc(C(=O)COC(=O)c2ccc3c(c2)C(=O)N(c2ccc(F)cc2)C3=O)c1` belongs > 165 µM (inactive); to `Cc1cccc(N2C(=O)c3ccc(C(=O)NC4CCCCC4)cc3C2=O)c1C`, > 165 µM (inactive); to `O=C(NC1CCCCC1)c1ccc2c(c1)C(=O)N(c1ccccc1-c1ccccc1)C2=O`, > 165 µM (inactive).
Turning to `Cc1ccc(Oc2ccc3c(c2)C(=O)N(c2cccc4ncccc24)C3=O)cc1C`, the IC50 is > 165 µM (inactive).
To `NS(=O)(=O)c1ccc(CCNc2nc3c(-c4cccc(C(F)(F)F)c4)nnn3c3ccccc23)cc1` belongs 6.9 µM; to `Cc1ccc(C(=O)C(C)OC(=O)c2ccc3c(c2)C(=O)N(c2cccc(Cl)c2Cl)C3=O)cc1` (stereo not drawn), > 165 µM (inactive).
To `Cc1cccc(-c2nnn3c2nc(NCCc2ccc(S(N)(=O)=O)cc2)c2ccc(Cl)cc23)c1` belongs “inactive”.
To `NS(=O)(=O)c1ccc(CCNc2nc3c(-c4cccc(Cl)c4)nnn3c3ccccc23)cc1` belongs “inactive”; to `Cc1ccc(CNc2nc3c(-c4cccc(F)c4)nnn3c3cc(Cl)ccc23)cc1`, > 165 µM (inactive).

(Values after PubChem BioAssay AID743243 (The Scripps Research Institute Molecular Screening Center, 2013).)
